Screens (PubChem)
HSP90 inh: HSP90 refolding inhibition in rabbit reticulocyte lysate. luciferase refolding luminescence, 3 h. inhibition, % at 5.6 µM. hit rate 0.91% among 290,000. AID 1789;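 active = inhibition above the screen-wide mean plus 3 SD, computed separately per campaign, cut at about 16% in these data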;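 note: 0% = DMSO wells and 100% = 60 µM geldanamycin wells; inhibitors lower the luminescence because luciferase stays unfolded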
Hep lipid drop: modulators of hepatic lipid droplet formation | AML12 mouse hepatocytes, oleate lipid droplets, BODIPY imaging | hit rate 0.4% among 240,000 | inhibition, % at 6.5 µM;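 active = lipid droplet intensity inhibited by at least 50%, with more than 500 cells counted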
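Material: mouse AML12 hepatocyte cell line, fixed after treatment; Timing: compound with oleate, overnight; Technique: high-content imaging of BODIPY-stained droplets and DAPI nuclei; Probe or stimulus: oleate, 100 µM final; Dosing: compound at 6.5 µM only.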
HSF1 activator: increases HSF-1 driven luciferase reporter signal | hit rate 1.7% among 300,000 | NIH3T3-HGL HSF-1 luciferase reporter, MG132, 8 h; 100% = twice DMSO control signal | AID 504408 | activation, % at 9 µM;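 active = mean replicate activation of at least 50% with a set share of replicates each reaching 50%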;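 note: 0% = median of the neutral control wells and 100% = twice that signal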
HSF1 inhib: HSF1 inhibition; hit rate 0.77% among 300,000; AID 2098; activity change, negative = inhibition, % at 7.5 µM (by protocol); NIH3T3-HGL HSE-luciferase, MG132-induced, luminescence 8 h; stronger effect = lower value;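 active = more than half of replicate wells show activity change below -50%, luminescence cut by over half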;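 note: luciferase reports HSF-1 transcriptional activity via heat shock element; 0% = median of DMSO wells and -100% = zero luminescence signal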
NS3 helicase inh: blocks Hepatitis C virus NS3 helicase unwinding; NS3 helicase DNA unwinding, Cy5 molecular beacon fluorescence; inhibition, % at 10.9 µM; hit rate 0.56% among 290,000; AID 1800;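 active = inhibition above the mean of all tested compounds plus 3 SD, set per campaign, cut at about 35% in these data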;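 note: 0% = DMSO wells and 100% = thioflavine S control wells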
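Test system: hepatitis C virus NS3 helicase domain fragment enzyme. Also added: annealed dual-labelled DNA beacon duplex, ATP-started. Timing: 60 min unwinding reaction at 25 °C after ATP addition. Technique: Cy5 fluorescence. Measure: % inhibition of unwinding.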
HSP90 confirm: HSP90 inhibition, confirmation assay | shares compounds with HSP90 inh | rabbit reticulocyte lysate, luciferase refolding luminescence, 3 h | inhibition, % at 5.9 µM | hit rate 64% among 2,300 | AID 1846; in the data active = inhibition above about 18%;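 note: 0% = vehicle wells and 100% = reference inhibitor wells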
FLuc counter: counter-screen for HSP90 inhibitors: inhibitors of firefly luciferase; shares compounds with HSP90 inh; purified native firefly luciferase, luminescence; inhibition, % at 5.9 µM; hit rate 48% among 2,300; AID 1847;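 active = inhibition above the mean inhibition of all tested sample wells plus 3 SD, cut at about 10% in these data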;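 note: 0% = DMSO with luciferase and 100% = wells lacking luciferase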
Target sequence (P08659 whole entry, looked up): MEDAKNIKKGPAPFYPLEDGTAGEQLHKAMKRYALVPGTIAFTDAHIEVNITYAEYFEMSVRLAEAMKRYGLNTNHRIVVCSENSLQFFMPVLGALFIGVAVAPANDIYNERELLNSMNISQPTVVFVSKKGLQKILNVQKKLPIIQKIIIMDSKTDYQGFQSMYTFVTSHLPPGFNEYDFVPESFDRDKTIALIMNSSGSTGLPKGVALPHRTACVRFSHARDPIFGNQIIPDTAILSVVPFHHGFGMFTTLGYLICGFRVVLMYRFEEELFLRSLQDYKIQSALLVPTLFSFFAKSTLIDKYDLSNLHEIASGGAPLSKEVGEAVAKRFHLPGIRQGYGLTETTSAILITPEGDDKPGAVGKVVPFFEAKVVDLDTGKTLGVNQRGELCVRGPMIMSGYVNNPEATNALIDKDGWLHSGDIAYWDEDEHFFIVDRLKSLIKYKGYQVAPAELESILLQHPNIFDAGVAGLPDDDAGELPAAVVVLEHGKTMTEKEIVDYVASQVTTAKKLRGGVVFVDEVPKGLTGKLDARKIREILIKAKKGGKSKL
The depositor's hits bear a star. In the library only some 3.8% were active in any assay of this set; here they are far more common.

C[C@H]([C@H](O)c1ccccc1)N(C)C(=O)CN was read as HSP90 inh -1.0, Hep lipid drop -0.2, HSF1 activator 1.3, HSF1 inhib -1.1 and NS3 helicase inh 9.7.
Nc1nc(SCCO)[nH]c(=O)c1NC(=O)c1ccc(Br)o1 was read as HSP90 inh 3.5, Hep lipid drop 4.8, HSF1 activator -8.8, HSF1 inhib 9.2 and NS3 helicase inh 5.8.
Screening CC(C)c1ccc(C(=O)Nc2ccc(CN3CCOCC3)cc2)cc1 returned HSP90 inh 23.6*, Hep lipid drop -1.4, HSF1 activator -11.0, HSF1 inhib 0.9, NS3 helicase inh -43.0, HSP90 confirm 19.5* and FLuc counter -10.3.
`O=c1cc(N2CCCC2)c2ccccc2o1` gave HSP90 inh -0.3, Hep lipid drop 10.6, HSF1 activator -25.6, HSF1 inhib -10.1 and NS3 helicase inh 2.9.
Screening CCOc1ccc(NC(=O)c2ccccn2)cc1 returned HSP90 inh 82.5*, Hep lipid drop 6.6, HSF1 activator -34.3, HSF1 inhib -34.9, NS3 helicase inh 14.0, HSP90 confirm 87.9* and FLuc counter 79.6*.
CNC(=S)N/N=C/c1ccc(-c2cccc(C(=O)O)c2)o1 was read as HSP90 inh 26.4*, Hep lipid drop -1.1, HSF1 activator -66.1, HSF1 inhib -60.2*, NS3 helicase inh 16.6, HSP90 confirm 14.7 and FLuc counter 0.3.
Screening O=C(c1cc(-c2ccc(Br)cc2)on1)N1CCOCC1 returned HSP90 inh 18.9*, Hep lipid drop 0.3, HSF1 activator 31.4, HSF1 inhib 23.3, NS3 helicase inh 7.9, HSP90 confirm 38.3* and FLuc counter 29.1*.
COc1ccc(/C=N/Nc2nc3ccccc3s2)cc1O was read as HSP90 inh 21.5*, Hep lipid drop 24.5, HSF1 activator -34.0, HSF1 inhib -18.3, NS3 helicase inh -13.6, HSP90 confirm 55.4* and FLuc counter 49.0*.
Cc1cc(C)c(C(=O)Cn2nc(C(=O)O)c3ccccc3c2=O)cc1C was read as HSP90 inh 5.9, Hep lipid drop -17.4, HSF1 activator inconclusive, HSF1 inhib 14.7 and NS3 helicase inh 8.9.
Screening COc1cc(OC)cc(-c2nnc(Nc3nc4c(F)cccc4s3)o2)c1 returned HSP90 inh 5.3, HSF1 activator -19.7, HSF1 inhib -11.4 and NS3 helicase inh 5.8.
Screening CCc1nnc(SCC(=O)Nc2ccc(N3CCN(S(C)(=O)=O)CC3)cc2)o1 returned HSP90 inh -3.6, Hep lipid drop 9.6, HSF1 activator 4.0, HSF1 inhib 9.7 and NS3 helicase inh 14.3.
`Nc1ccc(-c2nc3ccc(C(=O)O)cc3s2)cc1` gave HSP90 inh 99.6*, Hep lipid drop -7.9, HSF1 activator -49.5, HSF1 inhib -41.4, NS3 helicase inh 2.1, HSP90 confirm 100.8* and FLuc counter 91.9*.
CC(C)NC(=S)NC(c1ccccc1)(c1ccccc1)c1ccccc1 was read as HSP90 inh 8.7, Hep lipid drop 16.7, HSF1 activator 3.0, HSF1 inhib 4.3 and NS3 helicase inh -3.0.
For COc1ccc(CCN(C)C(=S)Nc2cccc(C)c2)cc1OC the results were HSP90 inh -4.0, Hep lipid drop -42.6, HSF1 activator 9.0, HSF1 inhib -2.4 and NS3 helicase inh 11.9.
CC(C)CCC[C@@H](C)[C@H]1CC[C@H]2[C@@H]3C(=O)C=C4C[C@@H](O)CC[C@]4(C)[C@H]3CC[C@]12C was read as HSF1 activator -10.8 and HSF1 inhib -0.9.
`Cc1cc(COc2ccccc2)oc1C(=O)O` gave HSP90 inh 68.8*, Hep lipid drop -8.9, HSF1 activator -29.9, HSF1 inhib -7.2, NS3 helicase inh -21.6, HSP90 confirm 84.0* and FLuc counter 50.4*.
CC/C(=C(\c1ccccc1)c1ccc(OCCN(C)C)cc1)c1ccccc1 was read as HSF1 activator -2.7 and HSF1 inhib -1.6.
Screening CCOc1ccc(NC(=O)Nc2cccc(C(=O)O)c2)cc1 returned HSP90 inh 88.9*, Hep lipid drop -1.3, HSF1 activator -76.2, HSF1 inhib -71.5*, NS3 helicase inh 2.0, HSP90 confirm 89.6* and FLuc counter 85.5*.
Screening CCn1c(C(=O)N2CCc3ccccc3C2)cc2oc3ccccc3c21 returned HSP90 inh 3.1, Hep lipid drop 1.3, HSF1 activator 27.5, HSF1 inhib 5.9 and NS3 helicase inh -15.5.
For COc1cc(/C=N/NS(=O)(=O)c2ccc(C)cc2)ccc1OCc1ccc(C(=O)O)cc1 the results were HSP90 inh 65.5*, Hep lipid drop -9.1, HSF1 activator -78.2, HSF1 inhib -75.4*, NS3 helicase inh 14.7, HSP90 confirm -2.6 and FLuc counter -11.0.
For C=CCn1c(C)cc(C(=O)CN2NS(=O)(=O)c3ccccc3C2=O)c1C the results were HSP90 inh 34.7*, Hep lipid drop 7.4, NS3 helicase inh 1.8, HSP90 confirm 35.5* and FLuc counter 12.3*.
`O=C(CCOc1ccccc1)Nc1ccnn1C1CCN(Cc2ccccc2)CC1` gave HSP90 inh 1.6, Hep lipid drop 1.8, HSF1 activator 12.3, HSF1 inhib 9.2 and NS3 helicase inh -4.3.
Screening Cc1cc(S(=O)(=O)N2CCOCC2)ccc1OCC(=O)Nc1ccc(F)cc1 returned HSP90 inh -2.6, Hep lipid drop 6.8, HSF1 activator 6.1, HSF1 inhib -4.4 and NS3 helicase inh -3.5.
Cc1nn(-c2ccccc2)c(Cl)c1/C=N/Nc1ccc(Cl)c(C(=O)O)c1 was read as HSP90 inh 37.9*, Hep lipid drop 7.3, HSF1 activator -53.2, HSF1 inhib -43.4, NS3 helicase inh 14.9, HSP90 confirm 83.7* and FLuc counter 78.3*.
Fc1ccc(-[n+]2nc(Nc3ccccc3)sc2-c2cccc(Cl)c2Cl)cc1 was read as HSP90 inh -3.5, Hep lipid drop -2.5, HSF1 activator 12.3, HSF1 inhib 3.7 and NS3 helicase inh 31.4.
O=C(O)CC1SC(N/N=C/c2ccc(Br)cc2)NC1=O (centres undefined) was read as HSP90 inh 17.2*, Hep lipid drop 14.7, HSF1 activator 1.0, HSF1 inhib -4.0, NS3 helicase inh -12.8, HSP90 confirm 24.1* and FLuc counter -9.6.
`O=C(O)c1cc(N/N=C/c2c(O)ccc3ccccc23)ccc1Cl` gave HSP90 inh -3.9, Hep lipid drop -26.7, HSF1 activator inconclusive, HSF1 inhib 42.8 and NS3 helicase inh 11.8.
Screening O=C(NCCc1ccccc1)C(c1cccs1)N(C(=O)c1csnn1)C1CC1 (centres undefined) returned HSP90 inh 2.6, HSF1 activator 14.8, HSF1 inhib 2.4 and NS3 helicase inh 3.9.
